Results reported in ChEMBL document CHEMBL1141610, “Design, synthesis, and studies of small molecule STAT3 inhibitors” (Bioorg Med Chem Lett, 2008).
The source made the active and inactive calls. The rule behind the calls is not given here.

How the values were obtained:
[1] = tested on: DU-145; assay: Antiproliferative activity against human DU145 cells after 72 hrs by MTS assay; assay type: functional, cell-based; details: DU-145, 72 h
In short: (§1)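 Cells seeded at 2000 per well, exposed to varying compound concentrations for 72 h. Viability read by MTS assay. IC50 values are means of two separate experiments, each run in triplicate.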

[2] = tested on: PC-3; assay: Antiproliferative activity against human PC3 cells after 72 hrs by MTS assay; assay type: functional, cell-based; details: PC-3, 72 h; in short: as §1
[3] = tested on: LNCaP; assay: Antiproliferative activity against human LNCaP cells after 72 hrs by MTS assay; assay type: functional, cell-based; in short: as §1
[4] = tested on: MCF7; assay: Antiproliferative activity against human MCF7 cells after 72 hrs by MTS assay; assay type: functional, cell-based; details: MCF7, 72 h; in short: as §1
[5] = biological target: Signal transducer and activator of transcription 3 (Homo sapiens) (UniProt P40763); assay: Inhibition of STAT3 binding to DNA
Sequence of Signal transducer and activator of transcription 3 (Homo sapiens) (P40763 whole entry): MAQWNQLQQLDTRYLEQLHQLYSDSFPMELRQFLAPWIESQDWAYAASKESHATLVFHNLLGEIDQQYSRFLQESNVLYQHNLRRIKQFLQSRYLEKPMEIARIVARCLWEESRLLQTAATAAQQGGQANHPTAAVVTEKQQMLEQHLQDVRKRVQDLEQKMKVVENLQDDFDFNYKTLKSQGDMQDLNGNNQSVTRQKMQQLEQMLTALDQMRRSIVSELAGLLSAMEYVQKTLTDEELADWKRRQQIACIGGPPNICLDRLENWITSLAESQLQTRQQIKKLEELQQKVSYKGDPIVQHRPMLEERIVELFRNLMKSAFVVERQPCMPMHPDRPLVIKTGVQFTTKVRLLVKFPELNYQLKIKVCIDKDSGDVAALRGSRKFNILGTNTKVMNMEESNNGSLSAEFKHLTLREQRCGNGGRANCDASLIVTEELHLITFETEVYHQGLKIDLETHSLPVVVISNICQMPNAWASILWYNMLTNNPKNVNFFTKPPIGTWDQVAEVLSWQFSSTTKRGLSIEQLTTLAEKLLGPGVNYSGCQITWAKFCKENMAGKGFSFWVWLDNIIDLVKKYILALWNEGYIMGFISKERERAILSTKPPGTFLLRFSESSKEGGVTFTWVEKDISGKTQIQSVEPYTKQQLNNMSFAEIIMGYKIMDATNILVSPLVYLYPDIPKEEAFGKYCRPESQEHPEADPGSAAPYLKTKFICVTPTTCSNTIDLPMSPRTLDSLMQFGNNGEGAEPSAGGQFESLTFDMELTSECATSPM

Structure (SMILES) | IC50 [1] | IC50 [2] | IC50 [3] | IC50 [4] | Activity [5]
CC(=O)c1cccc2c1C(=O)c1c(O)cccc1C2=O | 31.5 µM | 32.4 µM | 31.5 µM |  | 
COc1cccc2c1C(=O)c1cccc(C(C)=O)c1C2=O | > 100 µM | > 100 µM | > 100 µM |  | 
COc1cccc2c1C(=O)c1c(C(C)=O)cccc1C2=O | > 100 µM | > 100 µM | > 100 µM |  | 

More lines, now with the values ahead:

IC50 [1] | IC50 [2] | IC50 [3] | IC50 [4] | Activity [5] | Structure (SMILES)
16.2 µM | 13.4 µM | 34.1 µM | 88.5 µM |  | CC(=O)c1cccc2c1C(=O)c1cccc(O)c1C2=O
12.2 µM | 18.7 µM |  | 124 µM | Active | C[C@@H]1CC(=O)c2c(ccc3c2C(=O)c2cccc(O)c2C3=O)C1 [OCHROMYCINONE]
